Results reported in ChEMBL document CHEMBL1154616, “Synthesis and antitumor activity studies of some new fused 1,2,4-triazole derivatives carrying 2,4-dichloro-5-fluorophenyl moiety” (Eur J Med Chem, 2009).

Experiments:
Assay type in all cases: functional
Malme-3M = assay: Anticancer activity against human MALME-3M cells after 48 hrs by sulforhodamine B assay
Procedure, shortened: (§1)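 Full 60-cell-line panel, compounds tested over a five-log dose range. Cells are preincubated on microtiter plates, the agent is added, and cultures run 48 h. The end point is sulphorhodamine B protein staining. GI50 is taken as the concentration giving 50% growth inhibition relative to untreated control cells.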

MOLT-4 = assay: Anticancer activity against human MOLT4 cells after 48 hrs by sulforhodamine B assay; settings: MOLT-4, 48 h; procedure, shortened: as §1
IGROV-1 = assay: Anticancer activity against human IGROV1 cells after 48 hrs by sulforhodamine B assay; settings: IGROV-1, 48 h; procedure, shortened: as §1
TK-10 = assay: Anticancer activity against human TK10 cells after 48 hrs by sulforhodamine B assay; settings: TK-10, 48 h
Procedure, shortened: (§2)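 Cells from the 60-line full panel are preincubated on microtiter plates, then treated across a five-log dose range for 48 h. Growth is read with the protein-binding dye sulforhodamine B. GI50 is the concentration giving 50% growth inhibition relative to untreated control cells.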

[1] = Anticancer activity against human […] cells after 48 hrs by sulforhodamine B assay; procedure, shortened: as §1
MCF7 [2] = assay: Anticancer activity against human MCF7 cells after 48 hrs by sulforhodamine B assay; settings: MCF7, 48 h; procedure, shortened: as §1
T47D = assay: Anticancer activity against human T47D cells after 48 hrs by sulforhodamine B assay; procedure, shortened: as §2
SK-MEL-28 = assay: Anticancer activity against human SK-MEL-28 cells after 48 hrs by sulforhodamine B assay; settings: SK-MEL-28, 48 h; procedure, shortened: as §1
RXF 393 = assay: Anticancer activity against human RXF393 cells after 48 hrs by sulforhodamine B assay; settings: RXF 393, 48 h; procedure, shortened: as §1
NCI-H226 = assay: Anticancer activity against human NCI-H226 cells after 48 hrs by sulforhodamine B assay; settings: NCI-H226, 48 h; procedure, shortened: as §1
SF-539 = assay: Anticancer activity against human SF539 cells after 48 hrs by sulforhodamine B assay; settings: SF-539, 48 h; procedure, shortened: as §1
HCT-15 = assay: Anticancer activity against human HCT15 cells after 48 hrs by sulforhodamine B assay; settings: HCT-15, 48 h; procedure, shortened: as §1
UO-31 = assay: Anticancer activity against human UO31 cells after 48 hrs by sulforhodamine B assay; settings: UO-31, 48 h; procedure, shortened: as §2
NCI-H460 [3] = assay: Anticancer activity against human NCI-H460 cells assessed as cell growth at 100 uM after 48 hrs by sulforhodamine B assay relative to control; settings: NCI-H460, 48 h, read-out: Activity
Procedure, shortened: (§3)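 Three-cell-line prescreen (NCI-H460 lung, MCF7 breast, SF 268 CNS), each preincubated on microtiter plates. The agent is added at a single concentration and cultures are incubated 48 h. Growth is read by sulphorhodamine B protein staining and reported as percent growth of treated versus untreated control cells; negative values indicate cell kill.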

UACC-62 = assay: Anticancer activity against human UACC62 cells after 48 hrs by sulforhodamine B assay; settings: UACC-62, 48 h; procedure, shortened: as §2
KM12 = assay: Anticancer activity against human KM12 cells after 48 hrs by sulforhodamine B assay; settings: KM12, 48 h; procedure, shortened: as §1
NCI-H322M = assay: Anticancer activity against human NCI-H322M cells after 48 hrs by sulforhodamine B assay; procedure, shortened: as §1
SK-OV-3 = assay: Anticancer activity against human SKOV3 cells after 48 hrs by sulforhodamine B assay; settings: SK-OV-3, 48 h; procedure, shortened: as §1
SF-295 = assay: Anticancer activity against human SF295 cells after 48 hrs by sulforhodamine B assay; settings: SF-295, 48 h; procedure, shortened: as §1
NCI/ADR-RES = assay: Anticancer activity against human NCI/ADR-RES cells after 48 hrs by sulforhodamine B assay; procedure, shortened: as §1
CCRF-CEM = assay: Anticancer activity against human CCRF-CEM cells after 48 hrs by sulforhodamine B assay; procedure, shortened: as §1
HCC 2998 = assay: Anticancer activity against human HCC2998 cells after 48 hrs by sulforhodamine B assay; settings: HCC 2998, 48 h; procedure, shortened: as §1
DU-145 = assay: Anticancer activity against human DU145 cells after 48 hrs by sulforhodamine B assay; settings: DU-145, 48 h; procedure, shortened: as §1
OVCAR-8 = assay: Anticancer activity against human OVCAR8 cells after 48 hrs by sulforhodamine B assay; settings: OVCAR-8, 48 h; procedure, shortened: as §1
NCI-H522 = assay: Anticancer activity against human NCI-H522 cells after 48 hrs by sulforhodamine B assay; settings: NCI-H522, 48 h; procedure, shortened: as §1
A549 = assay: Anticancer activity against human A549 cells after 48 hrs by sulforhodamine B assay; settings: A549, 48 h; procedure, shortened: as §1
HL-60(TB) = assay: Anticancer activity against human HL-60(TB) cells after 48 hrs by sulforhodamine B assay; settings: HL-60, 48 h
Procedure, shortened: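 Run within the full 60-cell-line panel across a five-log dose range. GI50 was taken as the concentration causing 50% growth inhibition relative to untreated control cells.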

COLO 205 = assay: Anticancer activity against human COLO205 cells after 48 hrs by sulforhodamine B assay; settings: COLO 205, 48 h; procedure, shortened: as §1
SF-268 [4] = assay: Anticancer activity against human SF268 cells after 48 hrs by sulforhodamine B assay; settings: SF-268, 48 h; procedure, shortened: as §1
SR = assay: Anticancer activity against human SR cells after 48 hrs by sulforhodamine B assay; procedure, shortened: as §2
SNB-75 = assay: Anticancer activity against human SNB75 cells after 48 hrs by sulforhodamine B assay; settings: SNB-75, 48 h; procedure, shortened: as §2
LOX IMVI = assay: Anticancer activity against human LOXIMVI cells after 48 hrs by sulforhodamine B assay; procedure, shortened: as §1
ACHN = assay: Anticancer activity against human ACHN cells after 48 hrs by sulforhodamine B assay; procedure, shortened: as §1
EKVX = assay: Anticancer activity against human EKVX cells after 48 hrs by sulforhodamine B assay; procedure, shortened: as §1
PC-3 = assay: Anticancer activity against human PC3 cells after 48 hrs by sulforhodamine B assay; settings: PC-3, 48 h; procedure, shortened: as §1
MDA-MB-231 = assay: Anticancer activity against human MDA-MB-231 cells after 48 hrs by sulforhodamine B assay; settings: MDA-MB-231, 48 h; procedure, shortened: as §1
UACC-257 = assay: Anticancer activity against human UACC257 cells after 48 hrs by sulforhodamine B assay; settings: UACC-257, 48 h; procedure, shortened: as §2
NCI-H23 = assay: Anticancer activity against human NCI-H23 cells after 48 hrs by sulforhodamine B assay; settings: NCI-H23, 48 h; procedure, shortened: as §1
HOP-92 = assay: Anticancer activity against human HOP92 cells after 48 hrs by sulforhodamine B assay; settings: HOP-92, 48 h; procedure, shortened: as §1
U-251 = assay: Anticancer activity against human U251 cells after 48 hrs by sulforhodamine B assay; settings: U-251, 48 h; procedure, shortened: as §2
NCI-H460 [5] = assay: Anticancer activity against human NCI-H460 cells after 48 hrs by sulforhodamine B assay; settings: NCI-H460, 48 h; procedure, shortened: as §1
K562 = assay: Anticancer activity against human K562 cells after 48 hrs by sulforhodamine B assay; settings: K562, 48 h; procedure, shortened: as §1
SN12C = assay: Anticancer activity against human SN12C cells after 48 hrs by sulforhodamine B assay; procedure, shortened: as §1
MDA-MB-435 = assay: Anticancer activity against human MDA-MB-435 cells after 48 hrs by sulforhodamine B assay; settings: MDA-MB-435, 48 h; procedure, shortened: as §1
MCF7 [6] = assay: Anticancer activity against human MCF7 cells assessed as cell growth at 100 uM after 48 hrs by sulforhodamine B assay relative to control; settings: MCF7, 48 h, read-out: Activity; procedure, shortened: as §3
SW-620 = assay: Anticancer activity against human SW620 cells after 48 hrs by sulforhodamine B assay; settings: SW-620, 48 h; procedure, shortened: as §2
SF-268 [7] = assay: Anticancer activity against human SF268 cells assessed as cell growth at 100 uM after 48 hrs by sulforhodamine B assay relative to control; settings: SF-268, 48 h, read-out: Activity; procedure, shortened: as §3
OVCAR-5 = assay: Anticancer activity against human OVCAR5 cells after 48 hrs by sulforhodamine B assay; settings: OVCAR-5, 48 h; procedure, shortened: as §1
SNB-19 = assay: Anticancer activity against human SNB19 cells after 48 hrs by sulforhodamine B assay; settings: SNB-19, 48 h; procedure, shortened: as §1
CAKI-1 = assay: Anticancer activity against human Caki1 cells after 48 hrs by sulforhodamine B assay; settings: CAKI-1, 48 h; procedure, shortened: as §1
OVCAR-3 = assay: Anticancer activity against human OVCAR-3 cells after 48 hrs by sulforhodamine B assay; settings: OVCAR-3, 48 h; procedure, shortened: as §1
HT-29 = assay: Anticancer activity against human HT-29 cells after 48 hrs by sulforhodamine B assay; settings: HT-29, 48 h; procedure, shortened: as §1
[8] = Anticancer activity against human Hs 578T cells after 48 hrs by sulforhodamine B assay; procedure, shortened: as §1
OVCAR-4 = assay: Anticancer activity against human OVCAR4 cells after 48 hrs by sulforhodamine B assay; settings: OVCAR-4, 48 h; procedure, shortened: as §1

With `Fc1cc(C2=Nn3c(nnc3-c3cc(F)c(Cl)cc3Cl)SC2)c(Cl)cc1Cl` the GI50 (Malme-3M) was 28.4 µM, the GI50 (MOLT-4) was 16.9 µM and the GI50 (IGROV-1) was 29.8 µM. The GI50 (TK-10) was 37.4 µM, the GI50 [1] was 6 µM and the GI50 (MCF7 [2]) was 16.8 µM. For the same compound, the GI50 (T47D) was 4.93 µM, the GI50 (SK-MEL-28) was 21.5 µM and the GI50 (RXF 393) was 23.2 µM. The GI50 (NCI-H226) was 14.9 µM, the GI50 (SF-539) was 18.9 µM and the GI50 (HCT-15) was 20.2 µM. It also gave a GI50 (UO-31) of 31.3 µM, a growth at 100 µM (NCI-H460 [3]) of 6% and a GI50 (UACC-62) of 13.3 µM. The GI50 (KM12) was 28.5 µM, the GI50 (NCI-H322M) was 29.1 µM and the GI50 (SK-OV-3) was 29.2 µM. For the same compound, the GI50 (SF-295) was 20.3 µM, the GI50 (NCI/ADR-RES) was 27.4 µM and the GI50 (CCRF-CEM) was 22 µM. For the same compound, the GI50 (HCC 2998) was 31.6 µM, the GI50 (DU-145) was 36.6 µM and the GI50 (OVCAR-8) was 26 µM. For the same compound, the GI50 (NCI-H522) was 24.2 µM, the GI50 (A549) was 23.7 µM and the GI50 (HL-60(TB)) was 80.4 µM. It also gave a GI50 (COLO 205) of 19 µM, a GI50 (SF-268 [4]) of 18.5 µM and a GI50 (SR) of 25.4 µM. For the same compound, the GI50 (SNB-75) was 26.2 µM, the GI50 (LOX IMVI) was 21.6 µM and the GI50 (ACHN) was 26.6 µM. It also gave a GI50 (EKVX) of 24.6 µM, a GI50 (PC-3) of 16.9 µM and a GI50 (MDA-MB-231) of 13.4 µM. It also gave a GI50 (UACC-257) of 30.2 µM, a GI50 (NCI-H23) of 21.8 µM and a GI50 (HOP-92) of 11.3 µM. For the same compound, the GI50 (U-251) was 20.4 µM, the GI50 (NCI-H460 [5]) was 17.6 µM and the GI50 (K562) was 17.8 µM. For the same compound, the GI50 (SN12C) was 18.4 µM, the GI50 (MDA-MB-435) was 27.8 µM and the growth at 100 µM (MCF7 [6]) was 44%. For the same compound, the GI50 (SW-620) was 22.6 µM, the growth at 100 µM (SF-268 [7]) was 26% and the GI50 (OVCAR-5) was 56.8 µM. It also gave a GI50 (SNB-19) of 22.7 µM, a GI50 (CAKI-1) of 20.6 µM and a GI50 (OVCAR-3) of 11.5 µM. The GI50 (HT-29) was 20.1 µM, the GI50 [8] was 21.9 µM and the GI50 (OVCAR-4) was 34.5 µM.
